Key:
Type in all cases: functional
HCT-116 [1] = test: Cytotoxicity against human HCT116 cells assessed as cell growth at 50 uM by SRB assay; conditions: read-out: Activity
Method in brief: (§1)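 Measured in the NCI-60 human tumour cell line panel using five-dose testing. Growth was recorded at each dose for each cell line, and a GI50 was derived for each line.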

HCT-15 = test: Cytotoxicity against human HCT15 cells assessed as cell growth at 5 uM by SRB assay; conditions: read-out: Activity; method in brief: as §1
OVCAR-3 = test: Cytotoxicity against human OVCAR3 cells assessed as cell growth at 50 uM by SRB assay; conditions: read-out: Activity
T47D = test: Cytotoxicity against human T47D cells assessed as cell growth at 0.005 uM by SRB assay; conditions: read-out: Activity
RXF 393 = test: Cytotoxicity against human RXF393 cells assessed as cell growth at 5 uM by SRB assay; conditions: read-out: Activity
[2] = Cytotoxicity against human NCI-ADR-RES cells assessed as cell growth at 0.5 uM by SRB assay; conditions: read-out: Activity
ACHN [3] = test: Cytotoxicity against human ACHN cells assessed as cell growth at 5 uM by SRB assay; conditions: read-out: Activity
K562 = test: Relative resistance, ratio of IC50 for etoposide-resistant human K/VP.5 cells to IC50 for human K562 cells
ACHN [4] = test: Cytotoxicity against human ACHN cells by SRB assay
A498 = test: Cytotoxicity against human A498 cells assessed as cell growth at 0.005 uM by SRB assay; conditions: read-out: Activity
CCRF-CEM [5] = test: Cytotoxicity against human CCRF-CEM cells assessed as cell growth at 0.5 uM by SRB assay; conditions: read-out: Activity
HOP-62 = test: Cytotoxicity against human HOP62 cells by SRB assay; method in brief: as §1
HCT-116 [6] = test: Cytotoxicity against human HCT116 cells assessed as cell growth at 5 uM by SRB assay; conditions: read-out: Activity; method in brief: as §1
MDA-MB-231 [7] = test: Cytotoxicity against human MDA-MB-231/ATCC cells assessed as cell growth at 0.5 uM by SRB assay; conditions: read-out: Activity
U-251 = test: Cytotoxicity against human U251 cells assessed as cell growth at 0.5 uM by SRB assay; conditions: read-out: Activity
HL-60(TB) [8] = test: Cytotoxicity against human HL-60(TB) cells assessed as cell growth at 50 uM by SRB assay; conditions: read-out: Activity; method in brief: as §1
A549 = test: Cytotoxicity against human A549/ATCC cells assessed as cell growth at 0.5 uM by SRB assay; conditions: read-out: Activity
HCT-116 [9] = test: Cytotoxicity against human HCT116 cells assessed as cell growth at 0.05 uM by SRB assay; conditions: read-out: Activity; method in brief: as §1
SK-MEL-2 [10] = test: Cytotoxicity against human SK-MEL-2 cells assessed as cell growth at 0.5 uM by SRB assay; conditions: read-out: Activity
CCRF-CEM [11] = test: Cytotoxicity against human CCRF-CEM cells assessed as cell growth at 0.05 uM by SRB assay; conditions: read-out: Activity
NCI-H23 [12] = test: Cytotoxicity against human NCI-H23 cells assessed as cell growth at 0.5 uM by SRB assay; conditions: read-out: Activity
SF-539 = test: Cytotoxicity against human SF539 cells assessed as cell growth at 0.05 uM by SRB assay; conditions: read-out: Activity
MDA-MB-231 [13] = test: Cytotoxicity against human MDA-MB-231/ATCC cells by SRB assay
Method in brief: (§2)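 NCI-60 panel screen; 5-dose testing giving GI50 per cell line, plus a single 10 µM one-dose test. Method details not given beyond the NCI screen.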

PC-3 = test: Cytotoxicity against human PC3 cells assessed as cell growth at 0.5 uM by SRB assay; conditions: read-out: Activity
BT-549 = test: Cytotoxicity against human BT549 cells assessed as cell growth at 0.05 uM by SRB assay; conditions: read-out: Activity
ACHN [14] = test: Cytotoxicity against human ACHN cells assessed as cell growth at 50 uM by SRB assay; conditions: read-out: Activity
CCRF-CEM [15] = test: Cytotoxicity against human CCRF-CEM cells assessed as cell growth at 5 uM by SRB assay; conditions: read-out: Activity
COLO 205 = test: Cytotoxicity against human COLO205 cells by SRB assay
CAKI-1 = test: Cytotoxicity against human Caki1 cells by SRB assay
SK-MEL-2 [16] = test: Cytotoxicity against human SK-MEL-2 cells assessed as cell growth at 0.005 uM by SRB assay; conditions: read-out: Activity
SK-MEL-28 = test: Cytotoxicity against human SK-MEL-28 cells by SRB assay; method in brief: as §2
MDA-MB-435 [17] = test: Cytotoxicity against human MDA-MB-435 cells by SRB assay; method in brief: as §2
HL-60(TB) [18] = test: Cytotoxicity against human HL-60(TB) cells assessed as cell growth at 0.05 uM by SRB assay; conditions: read-out: Activity; method in brief: as §1
UO-31 = test: Cytotoxicity against human UO31 cells assessed as cell growth at 5 uM by SRB assay; conditions: read-out: Activity
OVCAR-5 = test: Cytotoxicity against human OVCAR5 cells assessed as cell growth at 0.05 uM by SRB assay; conditions: read-out: Activity
MDA-MB-435 [19] = test: Cytotoxicity against human MDA-MB-435 cells assessed as cell growth at 0.5 uM by SRB assay; conditions: read-out: Activity
SR = test: Cytotoxicity against human SR cells assessed as cell growth at 0.005 uM by SRB assay; conditions: read-out: Activity
SW-620 = test: Cytotoxicity against human SW620 cells by SRB assay; method in brief: as §2
NCI-H23 [20] = test: Cytotoxicity against human NCI-H23 cells assessed as cell growth at 5 uM by SRB assay; conditions: read-out: Activity
MDA-MB-435 [21] = test: Cytotoxicity against human MDA-MB-435 cells assessed as cell growth at 50 uM by SRB assay; conditions: read-out: Activity
HCC 2998 = test: Cytotoxicity against human HCC2998 cells by SRB assay; method in brief: as §1
[22] = read-out: LC50 (the source's name)
[23] = read-out: pLC50 (the source's name) (converted)

SMILES: COc1cc([C@@H]2c3cc4c(cc3[C@@H](NC(=O)CN3CCN(CCCCCCCCCCN5CCN(CC(=O)N[C@@H]6c7cc8c(cc7[C@@H](c7cc(OC)c(O)c(OC)c7)[C@H]7C(=O)OC[C@@H]76)OCO8)CC5)CC3)[C@H]3COC(=O)[C@H]23)OCO4)cc(OC)c1O
- growth at 50 µM (HCT-116 [1]): -51%
- growth at 5 µM (HCT-15): -69%
- growth at 50 µM (OVCAR-3): -50%
- growth at 0.005 µM (T47D): 94%
- growth at 5 µM (RXF 393): -34%
- growth at 0.5 µM [2]: 101%
- growth at 5 µM (ACHN [3]): -77%
- Ratio IC50 (K562): 2.6
- GI50 (ACHN [4]; read-out: GI50): 0.32 µM
- CC50 (ACHN [4]; [22]): 2.95 µM
- TGI (ACHN [4]; read-out: TGI): 1.11 µM
- GI50 (ACHN [4]; read-out: pGI50 (converted)): 0.324 µM
- CC50 (ACHN [4]; [23]): 2.95 µM
- TGI (ACHN [4]; read-out: pTGI (converted)): 1.12 µM
- growth at 0.005 µM (A498): 73%
- growth at 0.5 µM (CCRF-CEM [5]): 4%
- GI50 (HOP-62; read-out: GI50): 0.0438 µM
- TGI (HOP-62; read-out: TGI): 0.863 µM
- GI50 (HOP-62; read-out: pGI50 (converted)): 0.0437 µM
- TGI (HOP-62; read-out: pTGI (converted)): 0.871 µM
- growth at 5 µM (HCT-116 [6]): -15%
- growth at 0.5 µM (MDA-MB-231 [7]): 87%
- growth at 0.5 µM (U-251): 51%
- growth at 50 µM (HL-60(TB) [8]): -46%
- growth at 0.5 µM (A549): 9%
- growth at 0.05 µM (HCT-116 [9]): 77%
- growth at 0.5 µM (SK-MEL-2 [10]): 74%
- growth at 0.05 µM (CCRF-CEM [11]): 62%
- growth at 0.5 µM (NCI-H23 [12]): 25%
- growth at 0.05 µM (SF-539): 74%
- GI50 (MDA-MB-231 [13]; read-out: GI50): 0.958 µM
- CC50 (MDA-MB-231 [13]; [22]): 18.3 µM
- TGI (MDA-MB-231 [13]; read-out: TGI): 2.28 µM
- GI50 (MDA-MB-231 [13]; read-out: pGI50 (converted)): 0.955 µM
- CC50 (MDA-MB-231 [13]; [23]): 18.2 µM
- TGI (MDA-MB-231 [13]; read-out: pTGI (converted)): 2.29 µM
- growth at 0.5 µM (PC-3): 61%
- growth at 0.05 µM (BT-549): 87%
- growth at 50 µM (ACHN [14]): -87%
- growth at 5 µM (CCRF-CEM [15]): -10%
- GI50 (COLO 205; read-out: GI50): 0.906 µM
- CC50 (COLO 205; [22]): > 50 µM
- TGI (COLO 205; read-out: TGI): 3.52 µM
- GI50 (COLO 205; read-out: pGI50 (converted)): 0.912 µM
- CC50 (COLO 205; [23]): > 50.1 µM
- TGI (COLO 205; read-out: pTGI (converted)): 3.55 µM
- GI50 (CAKI-1; read-out: GI50): 1.93 µM
- CC50 (CAKI-1; [22]): 21 µM
- TGI (CAKI-1; read-out: TGI): 8.37 µM
- GI50 (CAKI-1; read-out: pGI50 (converted)): 1.95 µM
- CC50 (CAKI-1; [23]): 20.9 µM
- TGI (CAKI-1; read-out: pTGI (converted)): 8.32 µM
- growth at 0.005 µM (SK-MEL-2 [16]): 99%
- GI50 (SK-MEL-28; read-out: GI50): 6.2 µM
- CC50 (SK-MEL-28; [22]): 29.8 µM
- TGI (SK-MEL-28; read-out: TGI): 13.6 µM
- GI50 (SK-MEL-28; read-out: pGI50 (converted)): 6.17 µM
- CC50 (SK-MEL-28; [23]): 29.5 µM
- TGI (SK-MEL-28; read-out: pTGI (converted)): 13.5 µM
- GI50 (MDA-MB-435 [17]; read-out: GI50): 0.295 µM
- TGI (MDA-MB-435 [17]; read-out: TGI): 1.23 µM
- GI50 (MDA-MB-435 [17]; read-out: pGI50 (converted)): 0.295 µM
- TGI (MDA-MB-435 [17]; read-out: pTGI (converted)): 1.23 µM
- growth at 0.05 µM (HL-60(TB) [18]): 69%
- growth at 5 µM (UO-31): -13%
- growth at 0.05 µM (OVCAR-5): 83%
- growth at 0.5 µM (MDA-MB-435 [19]): 39%
- growth at 0.005 µM (SR): 98%
- GI50 (SW-620; read-out: GI50): 0.372 µM
- CC50 (SW-620; [22]): 3.38 µM
- TGI (SW-620; read-out: TGI): 1.33 µM
- GI50 (SW-620; read-out: pGI50 (converted)): 0.372 µM
- CC50 (SW-620; [23]): 3.8 µM
- TGI (SW-620; read-out: pTGI (converted)): 1.32 µM
- growth at 5 µM (NCI-H23 [20]): -35%
- growth at 50 µM (MDA-MB-435 [21]): -40%
- GI50 (HCC 2998; read-out: GI50): 1.09 µM
- CC50 (HCC 2998; [22]): 20.5 µM
- TGI (HCC 2998; read-out: TGI): 8.39 µM
- GI50 (HCC 2998; read-out: pGI50 (converted)): 1.1 µM
- CC50 (HCC 2998; [23]): 20.4 µM
- TGI (HCC 2998; read-out: pTGI (converted)): 8.32 µM

— ChEMBL document CHEMBL3588757, “Structure-based design, synthesis and biological testing of piperazine-linked bis-epipodophyllotoxin etoposide analogs” (Bioorg Med Chem, 2015)
